Measurements published in ChEMBL document CHEMBL3351507, “11H-Pyrido[3',2':4,5]pyrrolo[3,2-c]cinnoline and pyrido[3',2':4,5]pyrrolo[1,2-c][1,2,3]benzotriazine: two new ring systems with antitumor activity” (2014).
The source made the active and inactive calls.

Key:
[1] = Cytotoxicity against human OVCAR4 cells assessed as growth inhibition after 72 hrs by MTT assay; type: functional; details: OVCAR-4, 72 h
Outline: (§1)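 NCI 60-cell-line panel screen. Compounds were tested at 5 concentrations in 10-fold dilution (10^-4 to 10^-8 M) across the full panel. GI50 was taken as the molar concentration giving 50% inhibition of net cell growth.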

[2] = target: T1, DNA topoisomerase 1 (Homo sapiens) (UniProt P11387); experiment: Inhibition of human DNA topoisomerase 1-mediated relaxation of supercoiled pBR322 plasmid DNA at 5 to 100 uM after 30 mins by agarose gel electrophoresis relative to untreated control
T1 sequence (whole entry): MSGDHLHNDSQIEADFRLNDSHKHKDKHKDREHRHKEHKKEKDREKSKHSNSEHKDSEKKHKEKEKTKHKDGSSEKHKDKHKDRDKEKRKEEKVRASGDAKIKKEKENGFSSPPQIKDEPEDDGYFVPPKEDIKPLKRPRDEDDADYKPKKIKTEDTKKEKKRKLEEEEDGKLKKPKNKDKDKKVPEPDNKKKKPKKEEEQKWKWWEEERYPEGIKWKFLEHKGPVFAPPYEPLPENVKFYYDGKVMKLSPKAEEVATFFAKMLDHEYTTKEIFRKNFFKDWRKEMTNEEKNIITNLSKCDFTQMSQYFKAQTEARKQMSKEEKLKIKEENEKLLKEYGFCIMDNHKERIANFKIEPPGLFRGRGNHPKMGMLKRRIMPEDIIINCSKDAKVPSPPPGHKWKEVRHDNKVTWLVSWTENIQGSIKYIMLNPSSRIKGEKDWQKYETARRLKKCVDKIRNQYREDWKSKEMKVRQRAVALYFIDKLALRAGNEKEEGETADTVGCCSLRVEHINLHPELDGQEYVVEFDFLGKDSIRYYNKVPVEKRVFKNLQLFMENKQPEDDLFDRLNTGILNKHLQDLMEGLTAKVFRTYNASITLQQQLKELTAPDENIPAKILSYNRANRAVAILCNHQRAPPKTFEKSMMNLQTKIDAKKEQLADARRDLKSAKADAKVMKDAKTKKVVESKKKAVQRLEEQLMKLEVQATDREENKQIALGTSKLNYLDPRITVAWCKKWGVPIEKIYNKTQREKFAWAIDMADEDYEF
Outline: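 Human topoisomerase I (10 units) was incubated with 0.250 µg supercoiled pBR322 and compound (5-100 µM) for 30 min at 37 °C. Buffer: 50 mM Tris-HCl pH 7.5, 50 mM KCl, 0.5 mM DTT, 10 mM MgCl2, 0.1 mM EDTA, 30 µg/mL BSA. Reactions were stopped with 1% SDS and proteinase K (50 µg/mL, 30 min). Samples ran on 0.8% agarose in TAE at 20 V overnight, then were post-stained with ethidium bromide.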

HOP-92 = experiment: Cytotoxicity against human HOP92 cells assessed as growth inhibition after 72 hrs by MTT assay; type: functional; details: HOP-92, 72 h
SF-295 = experiment: Cytotoxicity against human SF295 cells assessed as growth inhibition after 72 hrs by MTT assay; type: functional; details: SF-295, 72 h; outline: as §1
Jurkat [3] = experiment: Cell cycle arrest in human Jurkat cells assessed as accumulation at G2/M phase at 0.25 uM after 24 hrs by propidium iodide staining-based flow cytometry (reference value: 21.9%); type: functional
Jurkat [4] = experiment: Cell cycle arrest in human Jurkat cells assessed as accumulation at S phase at 0.5 uM after 24 hrs by propidium iodide staining-based flow cytometry (reference value: 15.5%); type: functional
BT-549 = experiment: Cytotoxicity against human BT549 cells assessed as growth inhibition after 72 hrs by MTT assay; type: functional; details: BT-549, 72 h
[5] = Cytotoxicity against human LoVo/DX cells assessed as growth inhibition after 72 hrs by MTT assay; type: functional
Outline: (§2)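 Cells were grown in medium with 10% heat-inactivated FBS plus penicillin/streptomycin: RPMI-1640 for Jurkat and CEM, DMEM for A-431, HAM's F12 for LoVo. The doxorubicin-resistant LoVo subclone was kept with 0.1 µg/mL doxorubicin. Cells were seeded at 5x10^3 per well and pre-incubated 24 h at 37 °C.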

[6] = Cytotoxicity against human EKVX cells assessed as growth inhibition after 72 hrs by MTT assay; type: functional
Jurkat [7] = experiment: Cell cycle arrest in human Jurkat cells assessed as accumulation at G1 phase at 0.25 uM after 24 hrs by propidium iodide staining-based flow cytometry (reference value: 62.6%); type: functional
HOP-62 = experiment: Cytotoxicity against human HOP62 cells assessed as growth inhibition after 72 hrs by MTT assay; type: functional; details: HOP-62, 72 h
KM12 = experiment: Cytotoxicity against human KM12 cells assessed as growth inhibition after 72 hrs by MTT assay; type: functional; details: KM12, 72 h
ACHN = experiment: Cytotoxicity against human ACHN cells assessed as growth inhibition after 72 hrs by MTT assay; type: functional
Jurkat [8] = experiment: Induction of apoptosis in human Jurkat cells assessed as lysosomal dysfunction at 250 to 500 nM after 24 hrs by acridine orange staining-based flow cytometry relative to control; type: functional, cell-based
Outline: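 Jurkat cells were treated for 24 h at two concentrations, then stained with acridine orange. Flow cytometry (488 nm excitation, FL3 emission) scored red fluorescence of intact lysosomes. Mean ± SEM of at least 3 experiments, compared with control.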

K562 = experiment: Cytotoxicity against human K562 cells assessed as growth inhibition after 72 hrs by MTT assay; type: functional; details: K562, 72 h
COLO 205 = experiment: Cytotoxicity against human COLO205 cells assessed as growth inhibition after 72 hrs by MTT assay; type: functional; details: COLO 205, 72 h
LoVo = experiment: Cytotoxicity against human LoVo cells assessed as growth inhibition after 72 hrs by MTT assay; type: functional; outline: as §2
DU-145 = experiment: Cytotoxicity against human DU145 cells assessed as growth inhibition after 72 hrs by MTT assay; type: functional; details: DU-145, 72 h
HCC 2998 = experiment: Cytotoxicity against human HCC2998 cells assessed as growth inhibition after 72 hrs by MTT assay; type: functional; details: HCC 2998, 72 h
Jurkat [9] = experiment: Cytotoxicity against human Jurkat cells assessed as growth inhibition after 72 hrs by MTT assay; type: functional; outline: as §2
HL-60(TB) = experiment: Cytotoxicity against human HL-60(TB) cells assessed as growth inhibition after 72 hrs by […] assay; type: functional; details: HL-60, 72 h
Outline: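 HL-60(TB) was tested within the NCI 60 human cancer cell line panel. Compounds that met the NCI single-dose activity criteria were retested on the full panel at 5 concentrations in 10-fold dilutions (10-4–10-8 M). GI50 is the molar concentration giving 50% inhibition of net cell growth; TGI was also reported.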

SK-MEL-2 = experiment: Cytotoxicity against human SK-MEL-2 cells assessed as growth inhibition after 72 hrs by MTT assay; type: functional; details: SK-MEL-2, 72 h; outline: as §1
RPMI-8226 = experiment: Cytotoxicity against human RPMI8226 cells assessed as growth inhibition after 72 hrs by MTT assay; type: functional; details: RPMI-8226, 72 h; outline: as §1
MDA-MB-435 = experiment: Cytotoxicity against human MDA-MB-435 cells assessed as growth inhibition after 72 hrs by MTT assay; type: functional; details: MDA-MB-435, 72 h
[10] = Cytotoxicity against human OVCAR3 cells assessed as growth inhibition after 72 hrs by MTT assay; type: functional; details: OVCAR-3, 72 h; outline: as §1

SMILES | GI50 [1] | Activity [2] | GI50 (HOP-92) | GI50 (SF-295) | Activity (Jurkat [3]) | Activity (Jurkat [4]) | GI50 (BT-549) | GI50 [6] | GI50 (HOP-62) | GI50 (KM12) | GI50 (ACHN) | GI50 (K562) | GI50 (COLO 205) | GI50 (DU-145) | GI50 (HCC 2998) | GI50 (HL-60(TB)) | GI50 (SK-MEL-2) | GI50 (RPMI-8226) | GI50 (MDA-MB-435) | GI50 [10] | also measured
COc1ccc2c(c1)nnc1c3cccnc3[nH]c21 | 1410 nM | Active | 82 nM | 1590 nM | 45.7% | 28.6% | 3430 nM | 2820 nM | 5470 nM | 1220 nM | 200 nM | 220 nM | 1130 nM | 1880 nM | 8230 nM | 160 nM | 1960 nM | 730 nM | 1440 nM | 960 nM | GI50 [5]: 1210 nM; Activity (Jurkat [7]): 30.2%; Activity (Jurkat [8]): inactive; GI50 (LoVo): 3640 nM; GI50 (Jurkat [9]): 90 nM
O=Nc1c2cccnc2n2nnc3ccc(Cl)cc3c12 | 980 nM |  | 100 nM | 2070 nM |  |  | 1780 nM | 1830 nM | 1440 nM | 910 nM | 330 nM | 130 nM | 1000 nM | 610 nM | 8400 nM | 300 nM | 2280 nM | 170 nM | 1260 nM | 250 nM | 
COc1cc2nnn3c4ncccc4c(N=O)c3c2cc1OC | 1910 nM | Active | 39 nM | 2620 nM | 47.3% | 24.7% | 5530 nM | 3310 nM | 1900 nM | 1380 nM | 250 nM | 210 nM | 5260 nM | 1990 nM | 1000 nM | 40 nM | 17300 nM | 110 nM | 2380 nM | 460 nM | GI50 [5]: 4330 nM; Activity (Jurkat [7]): 37.3%; Activity (Jurkat [8]): inactive; GI50 (LoVo): 3890 nM; GI50 (Jurkat [9]): 200 nM
COc1cc2nnc3c4cccnc4[nH]c3c2cc1OC | 1600 nM |  | 210 nM | 2430 nM |  |  | 3700 nM | 2430 nM | 2260 nM | 1910 nM | 330 nM | 330 nM | 2960 nM | 2100 nM | 1950 nM | 190 nM | 11300 nM | 190 nM | 2230 nM | 1150 nM | 
COc1ccc2c(c1)nnn1c3ncccc3c(N=O)c21 | 1290 nM | Active | 42 nM | 4690 nM | 39.4% | 27.2% | 5060 nM | 3380 nM | 7510 nM | 1030 nM | 94 nM | 110 nM | 680 nM | 1860 nM | 7230 nM | 43 nM | 2180 nM | 260 nM | 1940 nM | 1110 nM | GI50 [5]: 650 nM; Activity (Jurkat [7]): 35.5%; Activity (Jurkat [8]): inactive; GI50 (LoVo): 1280 nM; GI50 (Jurkat [9]): 90 nM
